Measurements gathered from unrelated publications.
Lines come from different studies, so protocols differ. In brackets after ≈: the same amount, converted by molar mass.
Observed: microbial growth

SMILES | organism | technique | strain | concentration | time | quantity | value
CCCS(=O)(=O)Oc1ccc(C=NNC(=O)CSc2nc3c(C)cccc3c(=O)n2-c2ccccc2)cc1OC | Bacillus cereus | well diffusion | – | 20 µg/mL | – | inhibition zone | 3 mm
O=c1oc2ccccc2c(Nc2ccccc2)c1I | Salmonella enterica | broth dilution | TYPHIMURIUM | – | – | MIC90 | 10 µg/mL (≈ 27.5 µM)
[H]/N=C(/N)N[C@H]1[C@H](O)[C@@H](O)[C@H](O[C@@H]2O[C@@H](C)[C@](O)(C=O)[C@H]2O[C@@H]2O[C@@H](CO)[C@H](O)[C@@H](O)[C@@H]2NC)[C@@H](N/C(N)=N\[H])[C@@H]1O | Bacillus cereus | broth dilution | ATCC14579 | – | – | MIC | 15 µg/mL (≈ 25.8 µM)
Nc1ccc(S(=O)(=O)Nc2ncccn2)cc1 | Salmonella enterica | broth dilution | TYPHIMURIUM | – | – | MIC | 94 µg/mL (≈ 376 µM)
CNC(C)C1CCC(N)C(OC2C(N)CC(N)C(OC3OCC(C)(O)C(NC)C3O)C2O)O1 (centres unmarked) | Bacillus cereus | broth dilution | – | – | – | MIC | 2 µg/mL (≈ 4.19 µM)
N#CC(C#N)=C1SC(C(=O)c2ccc(Nc3cnccn3)cc2)=NN1c1ccc([N+](=O)[O-])cc1 | Salmonella enterica | broth dilution | ATCC13076 TYPHIMURIUM | – | – | MIC | 12.5 µg/mL (≈ 26.7 µM)
O=C1/C(=C/c2ccc3ccccc3c2O)NC(=S)N1c1ccccc1 | Bacillus cereus | broth dilution | ATCC14579 | – | – | MIC | 24 µg/mL (≈ 69.3 µM)
COc1ccc(N2N=C(C(=O)c3ccc(Nc4cnccn4)cc3)SC2=C(C#N)C#N)cc1 | Salmonella enterica | broth dilution | ATCC13076 TYPHIMURIUM | – | – | MIC | 6.25 µg/mL (≈ 13.8 µM)
COc1ccc(C=NNC(=O)CSc2nc3c(C)cccc3c(=O)n2-c2ccccc2)cc1OS(C)(=O)=O | Bacillus cereus | well diffusion | – | 20 µg/mL | – | inhibition zone | 2 mm
CC1(C)S[C@@H]2[C@H](NC(=O)[C@H](N)c3ccccc3)C(=O)N2[C@H]1C(=O)O | Salmonella enterica | broth dilution | ATCC14028 | – | 12 h | MIC | 0.25 µg/mL (≈ 0.715 µM)
N#CC(C#N)=C1SC(C(=O)c2ccc(Nc3cnccn3)cc2)=NN1c1ccccc1 | Salmonella enterica | broth dilution | ATCC13076 TYPHIMURIUM | – | – | MIC | 100 µg/mL (≈ 236 µM)
